# In the RNAGym collection of RNA variant scans (doi:10.1126/science.aae0568):
# This sample holds only a part of the variants without activity.
# B1: tRNA (parent)
# chain: GUUCCGUUGGCGUAAUGGUAACGCGUCUCCCUCCUAAGGAGAAGACUGCGGGUUCGAGUCCCGUACGGAACG
# Variants of: B1
# Experiment: yeast fitness relative to wild type (ratio to wild type); higher = fitter; tRNA-Arg(CCU), competitive growth, 37 C, YPD
# How it was run: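 Genotype frequency changes were the basis for Darwinian fitness relative to wild type. The frequencies came from 100-nucleotide paired-end sequencing of gene amplicons from the start population and each end population of pooled yeast strains with tRNA-Arg(CCU) gene variants at the native locus. Competition ran in YPD at 37°C for 24 hours in six replicates, genotypes needed ≥ 100 starting reads, and estimates < 0.5 were set to 0.5.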
row,Variant,yeast fitness
1,U8A A21G C27U G52C,≤ 0.5
2,U7G C31U A69U,0.628
3,U8C G41C,0.88
4,U8C G10C G23C C29G G51A,0.72
5,U8C A43C C66G,≤ 0.5
6,U8A C22U G38C C49G,0.602
7,U7G C55G,0.655
8,U8C C34U,0.728
9,U8C G12A A65G,0.615
10,U8G G10C,≤ 0.5
11,U7G G10C G44C A69U,0.617
12,U8C C24A C49U,≤ 0.5
13,U7G U35A A43C,0.532
14,U8C C31G A42G,0.624
15,U8A C11A A36G C61G,≤ 0.5
16,U8C C22G C49U A69U,0.573
17,U7G G41C A69C,≤ 0.5
18,U7G G39C A57G,≤ 0.5
19,U8A C31G A42G G52C,≤ 0.5
20,U8A U35C A42C G67A,0.568
21,U8C U47A,0.937

row,Variant,yeast fitness
1,U8G A15C U28A,≤ 0.5
2,U7G C29A C34A C62A,≤ 0.5
3,U8G A42U A43C,0.51
4,U8A C24A C30U C31U G48C C66U,≤ 0.5
5,U8G A21U G68C,≤ 0.5
6,U8A C22U A43G C66A,≤ 0.5
7,U8A A43G,0.742
8,U7G G41C G58C,≤ 0.5
9,U8C C30G C31G,0.58
10,U8C C27G A42G,≤ 0.5
11,U8C G12C,0.853
12,U7G C34A,0.757
13,U8A C29U C34U G58C,≤ 0.5
14,U8G A20U G44C,0.558
15,U8A C24U C31G,≤ 0.5
16,U8C A21U C34A A40C G67A,≤ 0.5
17,U8G C11U G48A A69U,≤ 0.5
18,U8A C11A C24U G67C,≤ 0.5
19,U8C A36U,0.647
20,U8C G25C G38C C49U A57U C66A,≤ 0.5
21,U8G G17A C31A C66U,≤ 0.5

row,Variant,yeast fitness
1,U8G G17A C24G,≤ 0.5
2,U8C C30U U47A G67C,≤ 0.5
3,U8C C22G C60A,0.609
4,U8G G48A C49G,≤ 0.5
5,U8A C11A C31G,≤ 0.5
6,U8A C30U,0.665
7,U8A C30G,≤ 0.5
8,U8C G9A U13A A15G A37U,0.549
9,U8C C22A A36C C55G A65G C66G,≤ 0.5
10,U8C A21U,0.802
11,U8C C11A U54C,≤ 0.5
12,U8C U16A A21G,≤ 0.5
13,U8A U26C G52C,≤ 0.5
14,U8G G18C A37G A40G,0.546
15,U8C A37G G50A A69U,≤ 0.5
16,U8A G38C G48A,≤ 0.5
17,U8G A14U G39A C55G,≤ 0.5
18,U8C C27U C34G C60A,0.503
19,U8C C31U A45C U47C,≤ 0.5
20,U8C C24G A57G,≤ 0.5
21,U7G C29G C46U A65U,≤ 0.5

row,Variant,yeast fitness
1,U7G G12C G23C C29G A57U C60A G68C,≤ 0.5
2,U8C G17C U26C C34A A45C G48A,≤ 0.5
3,U8A G12C U47C,≤ 0.5
4,U8C U47C U59A A70G,≤ 0.5
5,U8A C27A A37U G67U,0.612
6,U8C C11U C29A,≤ 0.5
7,U8C G12C C55U A70C,0.542
8,U8A U13A,0.606
9,U8C C11U C24G A45C,0.629
10,U8A C22G,0.7
11,U7G C11G C34U G41A,0.525
12,U8A G17A C62G,≤ 0.5
13,U7G U35A C49G C60A,≤ 0.5
14,U8C G12A A21C,≤ 0.5
15,U8C A40U A69U,0.75
16,U8A G18A C30A U32A U35A G67A,≤ 0.5
17,U8C U16A A21C C24G A37U C55U,≤ 0.5
18,U8C U13C C24A A37G,0.761
19,U7G A70U,1.01
20,U8A A14C C31A,0.571
